“Also recorded” adds a separate entry of the source.
What was measured:
IgE^dansyl = assay: Fluorescence quenching assay, hapten binding to IgE^dansyl; conditions: dansyl-IgE^dansyl versus NF-IgE^DNP
Procedure, shortened: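 Monovalent hapten titrated into 10 nM IgE in PBS. Binding read as quenching of IgE tryptophan fluorescence at 335 nm, which occurs only when hapten and IgE are in proximity (<10 nm). Monovalent binding constants were derived from the quenching. At least triplicate.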

RBL cells = assay: Inhibition of allergen-induced RBL mast cell degranulation; format: cell-based, rat; conditions: equimolar IgE^DNP and IgE^dansyl; 500 nM HtTA [dansyl2NF2]
IgE = conditions: read-out: Kd for IgE (nucleotide-binding site ligand); cited from earlier work

| Compound | difference in affinity between dansyl-IgE^dansyl and NF-IgE^DNP pairs (IgE^dansyl) [fold] | inhibition of HtTA [dansyl2NF2]-induced degranulation (RBL cells) | Kd (IgE) [µM] |
| --- | --- | --- | --- |
| dansyl | 760 | – | – |
| O=C(O)CCCc1c[nH]c2ccccc12 [IBA, indole-3-butyric acid] | – | did not inhibit degranulation; also recorded: no inhibition of mast cell degranulation was observed | 4.5 ± 0.6 |

Reference: article PMC3913000 (Nature chemical biology, 2013)
